Source: ChEMBL document CHEMBL1275537, “In vitro activities of tigecycline and 10 other antimicrobials against nonpigmented rapidly growing mycobacteria” (2008)
≈ marks a conversion by molar mass, not a printed value.

Experiments:
Type in all cases: functional
[1] = tested on: Mycolicibacterium peregrinum; assay: Antibacterial activity against nonpigmented rapidly growing Mycobacterium peregrinum after 3 days by broth microdilution method; conditions: 72 h
Method in brief: (§1)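 MIC by broth microdilution. Strains are collection strains and clinical isolates, grown on 5% sheep blood tryptic soy agar at 35°C for 4 days in room air. Inoculum is made straight from the blood agar plates in cation-supplemented Mueller-Hinton broth with 0.02% Tween 80. Doubling dilutions run 64 to 0.03 µg/ml. Plates are incubated at 30°C in room air and read at 3 days. E. coli ATCC 25922, S. aureus ATCC 29213 and E. faecalis ATCC 29212 serve as controls. MIC50 and MIC90 are given where ≥10 strains were tested, otherwise the range.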

Mycobacterium alvei = assay: Antibacterial activity against nonpigmented rapidly growing Mycobacterium alvei after 3 days by broth microdilution method; conditions: Mycolicibacterium alvei, 72 h; method in brief: as §1
Mycobacterium wolinskyi = assay: Antibacterial activity against nonpigmented rapidly growing Mycobacterium wolinskyi after 3 days by broth microdilution method; conditions: Mycolicibacterium wolinskyi, 72 h; method in brief: as §1
Mycobacterium septicum = assay: Antibacterial activity against nonpigmented rapidly growing Mycobacterium septicum after 3 days by broth microdilution method; conditions: Mycolicibacterium septicum, 72 h; method in brief: as §1
[2] = tested on: Mycobacteroides abscessus; assay: Antibacterial activity against nonpigmented rapidly growing Mycobacterium abscessus after 3 days by broth microdilution method; conditions: 72 h; method in brief: as §1
[3] = tested on: Mycolicibacterium fortuitum; assay: Antibacterial activity against nonpigmented rapidly growing Mycobacterium fortuitum after 3 days by broth microdilution method; conditions: 72 h; method in brief: as §1
Mycobacteroides chelonae = assay: Antibacterial activity against nonpigmented rapidly growing Mycobacterium chelonae after 3 days by broth microdilution method; conditions: 72 h; method in brief: as §1
[4] = tested on: Mycolicibacterium mageritense; assay: Antibacterial activity against nonpigmented rapidly growing Mycobacterium mageritense after 3 days by broth microdilution method; conditions: 72 h; method in brief: as §1
Mycobacterium porcinum = assay: Antibacterial activity against nonpigmented rapidly growing Mycobacterium porcinum after 3 days by broth microdilution method; conditions: Mycolicibacterium porcinum, 72 h; method in brief: as §1
[5] = tested on: Mycobacterium mucogenicum; assay: Antibacterial activity against nonpigmented rapidly growing Mycobacterium mucogenicum after 3 days by broth microdilution method; conditions: Mycolicibacterium mucogenicum, 72 h; method in brief: as §1
[6] = tested on: Mycolicibacterium smegmatis; assay: Antibacterial activity against nonpigmented rapidly growing Mycobacterium smegmatis after 3 days by broth microdilution method; conditions: 72 h; method in brief: as §1

Structure (SMILES) | MIC50 [1] [µg/mL] | MIC90 [1] [µg/mL] | MIC (Mycobacterium alvei) [µg/mL] | MIC (Mycobacterium wolinskyi) [µg/mL] | MIC (Mycobacterium septicum) [µg/mL] | MIC50 [2] [µg/mL] | MIC90 [2] [µg/mL] | MIC50 [3] [µg/mL] | MIC90 [3] [µg/mL] | MIC50 (Mycobacteroides chelonae) [µg/mL] | MIC90 (Mycobacteroides chelonae) [µg/mL] | MIC [4] [µg/mL] | MIC (Mycobacterium porcinum) [µg/mL] | MIC [5] [µg/mL] | MIC [6] [µg/mL]
NCC[C@H](O)C(=O)N[C@@H]1C[C@H](N)[C@@H](O[C@H]2O[C@H](CN)[C@@H](O)[C@H](O)[C@H]2O)[C@H](O)[C@H]1O[C@H]1O[C@H](CO)[C@@H](O)[C@H](N)[C@H]1O [AMIKACIN] | 0.5 (≈ 0.854 µM) | 1 (≈ 1.71 µM) | ≤ 0.5 | 1 (≈ 1.71 µM) | 1 (≈ 1.71 µM) | 2 (≈ 3.42 µM) | 8 (≈ 13.7 µM) | 1 (≈ 1.71 µM) | 2 (≈ 3.42 µM) | 1 (≈ 1.71 µM) | 16 (≈ 27.3 µM) | 0.5 (≈ 0.854 µM) | 0.25 (≈ 0.427 µM) | 0.25 (≈ 0.427 µM) | ≤ 0.03
CC[C@H]1OC(=O)[C@H](C)[C@@H](O[C@H]2C[C@@](C)(OC)[C@@H](O)[C@H](C)O2)[C@H](C)[C@@H](O[C@@H]2O[C@H](C)C[C@H](N(C)C)[C@H]2O)[C@](C)(O)C[C@@H](C)CN(C)[C@H](C)[C@@H](O)[C@]1(C)O [AZITHROMYCIN] | 0.5 (≈ 0.668 µM) | 64 (≈ 85.4 µM) | ≤ 0.03 | 128 (≈ 171 µM) | 0.5 (≈ 0.668 µM) | 0.5 (≈ 0.668 µM) | 2 (≈ 2.67 µM) | 8 (≈ 10.7 µM) | > 64 | 0.5 (≈ 0.668 µM) | 16 (≈ 21.4 µM) | 2 (≈ 2.67 µM) | 32 (≈ 42.7 µM) | ≤ 0.03 | 0.06 (≈ 0.0801 µM)
CO[C@@]1(NC(=O)Cc2cccs2)C(=O)N2C(C(=O)O)=C(COC(N)=O)CS[C@@H]21 [CEFOXITIN] | – | – | 2 (≈ 4.68 µM) | 1 (≈ 2.34 µM) | 32 (≈ 74.9 µM) | – | – | – | – | – | – | 1 (≈ 2.34 µM) | 2 (≈ 4.68 µM) | 0.5 (≈ 1.17 µM) | 1 (≈ 2.34 µM)
O=C(O)c1cn(C2CC2)c2cc(N3CCNCC3)c(F)cc2c1=O [CIPROFLOXACIN] | ≤ 0.03 | 0.06 (≈ 0.181 µM) | ≤ 0.03 | 0.25 (≈ 0.754 µM) | 0.12 (≈ 0.362 µM) | 2 (≈ 6.04 µM) | 8 (≈ 24.1 µM) | ≤ 0.03 | 0.12 (≈ 0.362 µM) | 0.12 (≈ 0.362 µM) | 2 (≈ 6.04 µM) | ≤ 0.03 | ≤ 0.03 | ≤ 0.03 | 0.12 (≈ 0.362 µM)
CC[C@H]1OC(=O)[C@H](C)[C@@H](O[C@H]2C[C@@](C)(OC)[C@@H](O)[C@H](C)O2)[C@H](C)[C@@H](O[C@@H]2O[C@H](C)C[C@H](N(C)C)[C@H]2O)[C@](C)(OC)C[C@@H](C)C(=O)[C@H](C)[C@@H](O)[C@]1(C)O [CLARITHROMYCIN] | 0.06 (≈ 0.0802 µM) | 2 (≈ 2.67 µM) | ≤ 0.03 | 32 (≈ 42.8 µM) | ≤ 0.03 | ≤ 0.03 | 1 (≈ 1.34 µM) | 2 (≈ 2.67 µM) | 16 (≈ 21.4 µM) | 0.06 (≈ 0.0802 µM) | 4 (≈ 5.35 µM) | 2 (≈ 2.67 µM) | 0.5 (≈ 0.668 µM) | ≤ 0.03 | ≤ 0.03
C[C@H]1c2cccc(O)c2C(=O)C2=C(O)[C@]3(O)C(=O)C(C(N)=O)=C(O)[C@@H](N(C)C)[C@@H]3[C@@H](O)[C@@H]21.O [DOXYCYCLINE] | 8 | 32 | ≤ 0.03 | 0.25 | 32 | > 64 | > 64 | 4 | 64 | 8 | 64 | ≤ 0.03 | 8 | ≤ 0.03 | ≤ 0.03
CC[C@H]1OC(=O)[C@H](C)[C@@H](O[C@H]2C[C@@](C)(OC)[C@@H](O)[C@H](C)O2)[C@H](C)[C@@H](O[C@@H]2O[C@H](C)C[C@H](N(C)C)[C@H]2O)[C@](C)(O)C[C@@H](C)C(=O)[C@H](C)[C@@H](O)[C@]1(C)O [ERYTHROMYCIN] | 1 (≈ 1.36 µM) | 16 (≈ 21.8 µM) | ≤ 0.03 | 128 (≈ 174 µM) | 2 (≈ 2.73 µM) | 1 (≈ 1.36 µM) | 16 (≈ 21.8 µM) | 64 (≈ 87.2 µM) | > 64 | 0.5 (≈ 0.681 µM) | 32 (≈ 43.6 µM) | 32 (≈ 43.6 µM) | 8 (≈ 10.9 µM) | ≤ 0.03 | 0.12 (≈ 0.164 µM)
C[C@H]1COc2c(N3CCN(C)CC3)c(F)cc3c(=O)c(C(=O)O)cn1c23.C[C@H]1COc2c(N3CCN(C)CC3)c(F)cc3c(=O)c(C(=O)O)cn1c23.O [LEVOFLOXACIN] | 0.06 | 0.25 | ≤ 0.03 | 0.06 | 0.12 | 16 | 32 | 0.06 | 0.25 | 0.5 | 8 | ≤ 0.03 | 0.06 | 0.06 | ≤ 0.03
CN(C)c1cc(NC(=O)CNC(C)(C)C)c(O)c2c1C[C@H]1C[C@H]3[C@H](N(C)C)C(O)=C(C(N)=O)C(=O)[C@@]3(O)C(O)=C1C2=O [TIGECYCLINE] | 0.06 (≈ 0.102 µM) | 0.06 (≈ 0.102 µM) | ≤ 0.03 | 0.12 (≈ 0.205 µM) | ≤ 0.03 | 0.06 (≈ 0.102 µM) | 0.5 (≈ 0.854 µM) | ≤ 0.03 | 0.25 (≈ 0.427 µM) | 0.12 (≈ 0.205 µM) | 0.5 (≈ 0.854 µM) | ≤ 0.03 | 0.06 (≈ 0.102 µM) | ≤ 0.03 | ≤ 0.03
NC[C@H]1O[C@H](O[C@H]2[C@H](O)[C@@H](O[C@H]3O[C@H](CO)[C@@H](O)[C@H](N)[C@H]3O)[C@H](N)C[C@@H]2N)[C@H](N)C[C@@H]1O [TOBRAMYCIN] | 4 (≈ 8.56 µM) | 8 (≈ 17.1 µM) | 4 (≈ 8.56 µM) | 8 (≈ 17.1 µM) | 0.5 (≈ 1.07 µM) | 8 (≈ 17.1 µM) | 16 (≈ 34.2 µM) | 16 (≈ 34.2 µM) | 32 (≈ 68.4 µM) | 4 (≈ 8.56 µM) | 16 (≈ 34.2 µM) | 8 (≈ 17.1 µM) | 1 (≈ 2.14 µM) | 1 (≈ 2.14 µM) | ≤ 0.03
